The text below walks through data of ChEMBL document CHEMBL1158686, “Three new taxane diterpenoids from Taxus sumatrana” (2005).

The structures appear in SMILES notation.

Type in all cases: functional
One assay has as its system A498. The experiment in a line: Cytotoxicity against human A498 cells assessed as growth inhibition after at 30 ug/ml 48 hrs by SRB assay. Particulars: A498, 48 h. Summed up: (§1)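 Adherent cells were seeded at 5000–40 000 cells/well according to doubling time and preincubated 24 h at 37 °C in 5% CO2 and humidified air. Drug was diluted in complete medium with 50 µg/mL gentamicin and exposed for 48 h under the same conditions. Cells were fixed in situ with cold TCA (10% final, 60 min, 4 °C), stained with 0.4% SRB in 1% HOAc, solubilized in 10 mM Tris base, and read at 515 nm.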
On the technique in general: In SRB staining, fixed cells bind dye roughly in proportion to their protein.

The test system of the next assay is NCI-H226. The experiment in a line: Cytotoxicity against human NCI-H226 cells assessed as growth inhibition after at 30 ug/ml 48 hrs by SRB assay. Conditions: NCI-H226, 48 h. The gist of the method: as §1
For another assay, the system named is A549. Put plainly: Cytotoxicity against human A549 cells assessed as growth inhibition after at 30 ug/ml 48 hrs by SRB assay. Particulars: A549, 48 h. Summed up:
as §1

A further assay relates to PC-3. The experiment in a line: Cytotoxicity against human PC-3 cells assessed as growth inhibition after at 30 ug/ml 48 hrs by SRB assay. Conditions: PC-3, 48 h. Summed up:
as §1

Turning to `CC(=O)O[C@@]12CO[C@@H]1C[C@H](O)[C@@]1(C)C(=O)[C@H](O)C3=C(C)[C@@H](O)C[C@@](O)([C@@H](OC(=O)c4ccccc4)[C@H]21)C3(C)C`, the inhibition at 30 µg/mL in the assay on A498 was 27%; in the assay with NCI-H226, 5.7%; in the assay on A549, 12.2%; with PC-3, 1.6%.

As to `CC(=O)O[C@H]1C(=O)[C@@]2(CO)[C@H]([C@H](OC(=O)c3ccccc3)[C@]3(O)C[C@H](O)C(C)=C1C3(C)C)[C@]1(OC(C)=O)CO[C@@H]1C[C@@H]2O`, the inhibition at 30 µg/mL in the assay on A498 was determined as 26.7%; in the assay on NCI-H226, 44.6%; in the assay on A549, 0%; in the assay with PC-3, 47.7%.

Turning to `CC(=O)O[C@@]12CO[C@@H]1C[C@H](O)[C@@]1(C)C(=O)C(=O)C3=C(C)[C@@H](O)C[C@@](O)([C@@H](OC(=O)c4ccccc4)[C@H]21)C3(C)C`, the inhibition at 30 µg/mL is 79.1% in the assay on A498, 97.3% in the assay with NCI-H226, 54.7% with A549 and 100% in the assay with PC-3.

`CC(=O)O[C@@]12CO[C@@H]1C[C@H](O)[C@@]1(CO)C(=O)[C@H](O)C3=C(C)[C@@H](O)C[C@@](O)([C@@H](OC(=O)c4ccccc4)[C@H]21)C3(C)C`: the inhibition at 30 µg/mL in the assay with A498 is 16.6%; with NCI-H226, 32%; in the assay on A549 it was 0%; with PC-3 it was 2.3%.

Consider `CC(=O)O[C@H]1C(=O)[C@@]2(CO)[C@H]([C@H](OC(=O)c3ccccc3)[C@]3(O)CC(=O)C(C)=C1C3(C)C)[C@]1(OC(C)=O)CO[C@@H]1C[C@@H]2O`, for which the inhibition at 30 µg/mL is 79.8% in the assay with A498, 84.7% in the assay on NCI-H226, 45.4% with A549 and 88.2% in the assay on PC-3.

In the case of `CC(=O)O[C@H]1C[C@H]2OC[C@@]2(OC(C)=O)[C@H]2[C@H](OC(=O)c3ccccc3)[C@]3(C(C)(C)O)C[C@H](O)C(C)=C3[C@@H](O)[C@H](OC(C)=O)[C@]12C`, the inhibition at 30 µg/mL amounted to 21.7% with A498, 19.9% in the assay on NCI-H226, 27.1% with A549 and 1.9% in the assay on PC-3.

For `CC(=O)O[C@@]12CO[C@@H]1C[C@H](O)[C@@]1(C)C(=O)[C@H](O)C3=C(C)C(=O)C[C@@](O)([C@@H](OC(=O)c4ccccc4)[C@H]21)C3(C)C`, the inhibition at 30 µg/mL with A498 amounted to 29.7%; in the assay with NCI-H226 it was 49.2%; in the assay with A549, 43.9%; in the assay with PC-3, 65.3%.

As for `CC(=O)O[C@H]1C(=O)[C@@]2(C)[C@H]([C@H](OC(=O)c3ccccc3)[C@]3(O)C[C@H](OC(=O)[C@H](O)[C@@H](NC(=O)c4ccccc4)c4ccccc4)C(C)=C1C3(C)C)[C@]1(OC(C)=O)CO[C@@H]1C[C@@H]2O` [PACLITAXEL], the inhibition at 30 µg/mL worked out at 98.2% in the assay on A498, 71.2% in the assay with NCI-H226, 79.7% in the assay with A549 and 91.7% with PC-3.

Turning to `CC(=O)OC[C@H]1[C@H]2[C@H](O)[C@]3(C(C)(C)O)C[C@H](O)C(C)=C3[C@@H](O)[C@H](OC(=O)c3ccccc3)[C@]2(C)[C@@H](OC(C)=O)C[C@@H]1OC(C)=O` [TASUMATROL F], the inhibition at 30 µg/mL in the assay on A498 worked out at 83%; in the assay with NCI-H226 it was 78.5%; in the assay with A549 it was 72.6%; in the assay with PC-3, 95%.

Turning to `CC(=O)O[C@H]1C[C@H](OC(C)=O)[C@]2(C)[C@@H]3[C@H](OC[C@]13OC(=O)c1ccccc1)[C@]1(C(C)(C)O)C[C@H](O)C(C)=C1[C@@H](O)[C@@H]2OC(C)=O` [TASUMATROL G], the inhibition at 30 µg/mL amounted to 15.3% with A498, 78.9% in the assay on NCI-H226, 24.1% in the assay on A549 and 58.9% in the assay with PC-3.

As to `CC(=O)OC[C@]1(O)[C@@H](OC(C)=O)C[C@H](OC(C)=O)[C@]2(C)[C@@H]1[C@H](O)[C@]1(C(C)(C)O)C[C@H](O)C(C)=C1[C@@H](O)[C@@H]2OC(=O)c1ccccc1` [TASUMATROLS E], the inhibition at 30 µg/mL turned out to be 100% in the assay on A498, 84.8% with NCI-H226, 91.3% with A549 and 94.7% in the assay on PC-3.

For `CC(=O)O[C@H]1C[C@H](OC(C)=O)[C@]2(C)[C@@H]([C@@H]1CO)[C@H](OC(C)=O)[C@]1(C(C)(C)O)C[C@H](O)C(C)=C1[C@@H](O)[C@@H]2OC(C)=O` [TAXAYUNTIN G], the inhibition at 30 µg/mL with A498 came to 21.2%; in the assay with NCI-H226, 29.3%; with A549, 0%; with PC-3 it was 1.4%.

On to `C=C1[C@@H](O)C[C@H](OC(C)=O)[C@@]2(COC(=O)c3ccccc3)[C@@H](OC(C)=O)[C@H](OC(C)=O)[C@]3(O)[C@@]4(C)CO[C@]3(C)C(=O)C[C@H]4[C@@H](OC(C)=O)[C@H]12` [TAXININ M], for which the inhibition at 30 µg/mL worked out at 24.3% in the assay with A498, 11.1% with NCI-H226, 14.6% in the assay with A549 and 0% in the assay with PC-3.

For the compound `CC(=O)O[C@@]12CO[C@@H]1C[C@H](O)[C@]1(C)[C@@H]2[C@H](OC(=O)c2ccccc2)[C@]23C[C@H](O)C(C)=C2[C@@]1(O)C(=O)OC3(C)C` [WALLIFOLIOL], the inhibition at 30 µg/mL in the assay on A498 was 27.9%; in the assay with NCI-H226, 29.1%; in the assay on A549, 16.7%; in the assay on PC-3 it was 6.4%.

In general, inhibition refers to the relative decrease from the control value, in per cent.
